Reference: ChEMBL document CHEMBL1123655, “Synthesis, cell growth inhibition, and antitumor screening of 2-(p-n-butylanilino)purines and their nucleoside analogues” (J Med Chem, 1987)

How the values were obtained:
HeLa [1] = test: Effect on DNA synthesis by HeLa cells was determined by the percentage inhibition of [3H]- thymidine incorporation after 3h at 100 uM; assay type: functional; details: Homo sapiens
Outline: (§1)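 Exponentially growing HeLa S3 cells (7×10^5 cells/mL, suspension) exposed to compound at 100 μM in Me2SO, or Me2SO alone, at 37 °C. After 3 h, [methyl-3H]thymidine added to 1 μCi/mL. After 30 min, quenched with cold PBS, pelleted, alkali hydrolysed (1 M NaOH, 65 °C, 1 h), TCA/pyrophosphate precipitated and filtered. Alkali-stable acid-insoluble counts give % inhibition versus solvent control.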

HeLa [2] = test: Compound (at a concentration of 100 uM) was evaluated for the effect on DNA synthesis by HeLa cells in culture and the percentage inhibition of [3H]- thymidine incorporation after 3h of addition was reported.; assay type: functional; details: Homo sapiens; outline: as §1
HeLa [3] = test: Compound was evaluated for the effect on DNA synthesis by HeLa cells in culture and the inhibition of [3H]- thymidine incorporation after 3h of addition; assay type: functional, cell-based; details: Homo sapiens
Outline: (§2)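 IC50 for [methyl-3H]thymidine incorporation into DNA of exponentially growing HeLa S3 suspension cells (7×10^5 cells/mL). Compounds in Me2SO, or Me2SO control, incubated 3 h at 37 °C, then label added at 1 μCi/mL for 30 min. Alkali-stable, acid-precipitable counts measured after NaOH (65 °C, 1 h) and TCA/pyrophosphate filtration.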

HeLa [4] = test: Effect on DNA synthesis by HeLa cells was determined by the percentage inhibition of [3H]- thymidine incorporation after 3h; assay type: functional, cell-based; details: Homo sapiens
HeLa [5] = test: Percent inhibition against [3H]uridine incorporation into DNA of HeLa cell after 45 mins of treatment; assay type: functional, Homo sapiens
Outline: (§3)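 Exponentially growing HeLa S3 cells (7×10^5 cells/mL) treated with compound in Me2SO (100 μM, or 10 μM where stated), or Me2SO alone, for 3 h at 37 °C. [5,6-3H]uridine then added to 1 μCi/mL for 45 min. DNA: counts remaining acid-precipitable after 1 M NaOH at 60 °C, 1 h. RNA: total TCA-precipitable counts minus the DNA counts.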

HeLa [6] = test: Percent inhibition against [3H]uridine incorporation into RNA of HeLa cell after 45 mins of treatment at 10 uM; assay type: functional; details: Homo sapiens; outline: as §3
HeLa [7] = test: Compound was evaluated for the effect on growth and macromolecule synthesis by HeLa cells and the cell growth inhibition; assay type: functional, cell-based; details: Homo sapiens
Outline: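 HeLa S3 cells (ca. 2.5×10^4 cells/mL), exponentially growing in Joklik's modified medium with 3.5% calf and 3.5% fetal bovine serum, preincubated 3 h at 37 °C in spinner flasks. Compound in Me2SO or solvent added, and cells counted at t=0 and after 72 h. IC50 derived from % growth inhibition.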

HeLa [8] = test: Effect on growth and macromolecule synthesis by HeLa cells was determined as the percentage inhibition of [3H]- leucine incorporation after 3h of addition at 100 uM; assay type: functional; details: Homo sapiens
HeLa [9] = test: Effect on DNA synthesis by HeLa cells was determined by the percentage inhibition of [3H]- thymidine incorporation after 3h at 200 uM; assay type: functional, Homo sapiens
Outline: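 HeLa S3 cells in exponential suspension culture (7×10^5 cells/mL) treated at 200 μM in Me2SO, or Me2SO alone, at 37 °C. After 3 h, [methyl-3H]thymidine added to 1 μCi/mL for 30 min. Cells were then pelleted, NaOH hydrolysed at 65 °C, and TCA precipitated onto filters. Alkali-stable acid-precipitable radioactivity gives % inhibition against solvent control.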

HeLa [10] = test: Effect on DNA synthesis by HeLa cells was determined by the inhibition of [3H]- thymidine incorporation after 3h of addition; assay type: functional, cell-based; details: Homo sapiens; outline: as §2
HeLa [11] = test: Percent inhibition against [3H]-Uridine incorporation into RNA of HeLa cell after 45 mins of treatment at 100 uM; assay type: functional; details: Homo sapiens; outline: as §3
HeLa [12] = test: Percent inhibition against [3H]-Uridine incorporation into DNA of HeLa cell after 45 mins of treatment at 100 uM; assay type: functional; details: Homo sapiens; outline: as §3
HeLa [13] = test: Compound (at a concentration of 100 uM) was evaluated for the effect on growth and macromolecule synthesis by HeLa cells and the percentage inhibition of [3H]- leucine incorporation after 3h of addition; assay type: functional; details: Homo sapiens
HeLa [14] = test: Percent inhibition against [3H]uridine incorporation into RNA of HeLa cell after 45 mins of treatment; assay type: functional, Homo sapiens; outline: as §3
HeLa [15] = test: Compound was evaluated for the effect on [3H]- Uridine incorporation by HeLa cells and percentage inhibition into DNA; assay type: functional, Homo sapiens
Outline: (§4)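 HeLa S3 cells grown in suspension, exponential phase (7 × 10^5 cells/mL), given compound in Me2SO (Me2SO alone for controls) for 3 h at 37 °C, then [5,6-3H]uridine to 1 μCi/mL for 45 min. DNA: alkali-stable, TCA-precipitable counts after 1 M NaOH at 60 °C for 1 h. RNA: total acid-precipitable nucleic acid minus DNA counts. Percent inhibition relative to control.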

HeLa [16] = test: Compound was evaluated for the effect on [3H]- Uridine incorporation by HeLa cells and percentage inhibition into RNA; assay type: functional, Homo sapiens; outline: as §4
HeLa [17] = test: Compound was evaluated for the effect on DNA synthesis by HeLa cells in culture and the percentage inhibition of [3H]- thymidine incorporation after 3h of addition was reported at 100 uM; assay type: functional; details: Homo sapiens; outline: as §1

With `CCCCc1ccc(Nc2nc(S)c3ncn(COCCO)c3n2)cc1` the inhibition at 100 µM (HeLa [1]) was 87%.
`CCCCc1ccc(Nc2nc(S)c3ncn([C@@H]4C[C@@H](O)[C@H](CO)O4)c3n2)cc1` showed an inhibition at 100 µM (HeLa [1]) of 63%.
Compound `CCCCc1ccc(Nc2nc3ncnc-3c[nH]2)cc1` has an inhibition at 100 µM (HeLa [2]) of 78% and an IC50 (HeLa [3]) of 47 µM.
For `CCc1cc(Nc2nc(O)c3[nH]cnc3n2)ccc1C`, the inhibition at 100 µM (HeLa [2]) was 44%.
For `CCCCc1ccc(Nc2nc(O)c3ncn(COCCO)c3n2)cc1`, the inhibition at 100 µM (HeLa [1]) was 81% and the IC50 (HeLa [4]) was 38 µM.
`CCCCc1ccc(Nc2nc(N)c3ncn([C@@H]4C[C@@H](O)[C@H](CO)O4)c3n2)cc1` showed an Inhibition (HeLa [5]) of 81%, an inhibition at 100 µM (HeLa [1]) of 96% and an inhibition at 10 µM (HeLa [6]) of 73%. For the same compound, the IC50 (HeLa [7]) was 1.4 µM, the IC50 (HeLa [4]) was 1 µM and the inhibition at 100 µM (HeLa [8]) was 56%.
In the case of `CCCCc1ccc(Nc2nc3c(ncn3[C@H]3O[C@@H](CO)[C@H](O)[C@@H]3O)c(=O)[nH]2)cc1` (stereo in doubt; 13), the Inhibition (HeLa [9]) is reported as 75%.
Work on `CCCCc1ccc(Nc2nc(Cl)c3ncn(COCCO)c3n2)cc1` yielded an inhibition at 100 µM (HeLa [1]) of 99% and an IC50 (HeLa [4]) of 9 µM.
With `CCCCc1ccc(Nc2nc3c(ncn3[C@@H]3C[C@@H](O)[C@H](CO)O3)c(=O)[nH]2)cc1` the inhibition at 100 µM (HeLa [1]) was 86%, the IC50 (HeLa [10]) was 37 µM and the IC50 (HeLa [7]) was 25 µM. The inhibition at 100 µM (HeLa [11]) was 91%, the inhibition at 100 µM (HeLa [8]) was 7% and the inhibition at 100 µM (HeLa [12]) was 91%.
`CCCCc1ccc(Nc2nc(N)c3[nH]cnc3n2)cc1` showed an Inhibition (HeLa [5]) of 93%, an inhibition at 100 µM (HeLa [2]) of 92% and an inhibition at 100 µM (HeLa [13]) of 47%. The IC50 (HeLa [7]) was 40 µM, the IC50 (HeLa [3]) was 23 µM and the Inhibition (HeLa [14]) was 87%.
`Oc1[nH]c(Nc2ccc3c(c2)CCC3)nc2ncnc1-2` showed an inhibition at 100 µM (HeLa [2]) of 79% and an IC50 (HeLa [3]) of 52 µM.
Compound `CCCCc1ccc(Nc2nc3c(ncn3[C@@H]3C[C@@H](O)[C@H](CO)O3)c(=O)[nH]2)cc1` (stereo in doubt; 12) has an inhibition at 200 µM (HeLa [9]; Homo sapiens, HeLa, 3 h) of 46%.
Work on `CCCCc1ccc(Nc2nc(OC)c3ncn(COCCO)c3n2)cc1` yielded an inhibition at 100 µM (HeLa [1]) of 80%.
Compound `CCCCc1ccc(Nc2nc3c(ncn3[C@H]3O[C@@H](CO)[C@H](O)[C@@H]3O)c(=O)[nH]2)cc1` (stereo in doubt; 14) has an Inhibition (HeLa [9]) of 38%.
Compound `CCCCc1ccc(Nc2nc3c(ncn3[C@@H]3C[C@@H](O)[C@H](CO)O3)c(=O)[nH]2)cc1` (stereo in doubt; 11) has an Inhibition (HeLa [9]) of 53%.
In the case of `CCCCc1ccc(Nc2nc(S)c3[nH]cnc3n2)cc1`, the inhibition at 100 µM (HeLa [2]) is reported as 94% and the IC50 (HeLa [3]) is reported as 40 µM.
`CCCCc1ccc(Nc2ncc3ncn(COCCO)c3n2)cc1` was tested, and the inhibition at 100 µM (HeLa [1]) was 97% and the IC50 (HeLa [4]) was 4.8 µM.
In the case of `CCCCc1ccc(Nc2nc(Cl)c3ncn([C@@H]4C[C@@H](O)[C@H](CO)O4)c3n2)cc1`, the inhibition at 100 µM (HeLa [1]) is reported as 97%, the IC50 (HeLa [7]) is reported as 10.3 µM and the IC50 (HeLa [4]) is reported as 11 µM. The inhibition at 100 µM (HeLa [8]) was 87%.
In the case of `CCCCc1ccc(Nc2nc(N)c3ncn(COCCO)c3n2)cc1`, the inhibition at 100 µM (HeLa [1]) is reported as 97% and the IC50 (HeLa [4]) is reported as 8.5 µM.
`C[C@@]1(CO)[C@H](O)CC[C@@]2(C)[C@H]1CC[C@H]1C[C@@H]3C[C@@]12CC[C@]3(O)CO` [APHIDICOLIN] showed an Inhibition (HeLa [15]) of 84% and an Inhibition (HeLa [16]) of 0%.
In the case of `CCCCc1ccc(Nc2nc(SC)c3[nH]cnc3n2)cc1`, the inhibition at 100 µM (HeLa [2]) is reported as 72% and the IC50 (HeLa [3]) is reported as 32 µM.
With `CCCCc1ccc(Nc2nc(OC)c3[nH]cnc3n2)cc1` the inhibition at 100 µM (HeLa [2]) was 80% and the IC50 (HeLa [3]) was 30 µM.
With `CCCCc1ccc(Nc2nc(O)c3[nH]cnc3n2)cc1` the Inhibition (HeLa [5]) was 76%, the inhibition at 100 µM (HeLa [13]) was 13% and the inhibition at 100 µM (HeLa [17]) was 63%. It also gave an IC50 (HeLa [7]) of 65 µM, an IC50 (HeLa [3]) of 69 µM and an Inhibition (HeLa [14]) of 76%.
`CCCCc1ccc(Nc2nc(Cl)c3[nH]cnc3n2)cc1` showed an inhibition at 100 µM (HeLa [17]) of 99% and an IC50 (HeLa [3]) of 35 µM.
In the case of `CCCCc1ccc(Nc2ncc3ncn([C@@H]4C[C@@H](O)[C@H](CO)O4)c3n2)cc1`, the inhibition at 100 µM (HeLa [1]) is reported as 97%, the IC50 (HeLa [7]) is reported as 5 µM and the IC50 (HeLa [4]) is reported as 4.8 µM. For the same compound, the inhibition at 100 µM (HeLa [8]) was 58%.
